In ChEMBL document CHEMBL1154063, “Facile synthesis and in vitro properties of 1-alkyl- and 1-alkyl-N-propargyl-1,2,3,4-tetrahydroisoquinoline derivatives on PC12 cells” (Eur J Med Chem, 2009) one finds Activity data, which are given here for 13 compounds.

In data set [1] the test system is PC-12. Put plainly: Cytotoxicity against rat PC12 cells assessed as effect on cell viability at 0.05 to 1 mM after 48 hrs by tetrazolium/formazan assay. Type of data set: cell-based. Particulars: pc-12, 48 h, 1000 µM. The essentials: (§1)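 PC12 cells in log growth, seeded at 3×10^5 cells/mL in serum-containing DMEM. After 24 h, medium replaced with the derivative diluted in serum-free DMEM. After 48 h exposure, CCK-8 (WST tetrazolium) added for 4 h at 37 °C. A490 read and viability expressed as % of untreated control. Means ± S.E., n = 3-6. Dunnett test after ANOVA.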

The subject of data set [2] is PC-12. Put plainly: Induction of apoptosis in rat PC12 cells assessed as length of migrated cell nucleus at 1 mM after 3 hrs by comet assay. In kind it is toxicity, cell-based. The following applies: pc-12, 3 h, 1000 µM. In a few lines: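 PC12 cells (5×10^5/well in PBS(-)) exposed to 1.0 mM final compound for 3 h at 37 °C. Cells embedded in low-melt agarose, lysed 1 h at 4 °C, then alkaline unwinding 30 min. Electrophoresed at 15 V for 30 min and stained with SYBR Green. 200 cells scored per sample under fluorescence at ×200. Whole comet length measured with an ocular micrometer.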

In data set [3] the test system is PC-12. Put plainly: Cytotoxicity against rat PC12 cells assessed as effect on cell viability at 0.01 mM after 48 hrs by tetrazolium/formazan assay. Type of data set: cell-based. Particulars: pc-12, 48 h, 10 µM. In a few lines:
as §1

For data set [4], the system named is PC-12. Put plainly: Cytotoxicity against rat PC12 cells assessed as effect on cell viability at 0.5 mM after 48 hrs by tetrazolium/formazan assay. The following applies: pc-12, 48 h, 500 µM.
The subject of data set [5] is PC-12. Nature of the data set: Cytotoxicity against rat PC12 cells assessed as effect on cell viability at 1 mM after 48 hrs by tetrazolium/formazan assay. The following applies: pc-12, 48 h, 1000 µM.
In data set [6] the target is T1, Amine oxidase [flavin-containing] B (Homo sapiens, UniProt P27338).
T1 sequence (P27338 whole entry): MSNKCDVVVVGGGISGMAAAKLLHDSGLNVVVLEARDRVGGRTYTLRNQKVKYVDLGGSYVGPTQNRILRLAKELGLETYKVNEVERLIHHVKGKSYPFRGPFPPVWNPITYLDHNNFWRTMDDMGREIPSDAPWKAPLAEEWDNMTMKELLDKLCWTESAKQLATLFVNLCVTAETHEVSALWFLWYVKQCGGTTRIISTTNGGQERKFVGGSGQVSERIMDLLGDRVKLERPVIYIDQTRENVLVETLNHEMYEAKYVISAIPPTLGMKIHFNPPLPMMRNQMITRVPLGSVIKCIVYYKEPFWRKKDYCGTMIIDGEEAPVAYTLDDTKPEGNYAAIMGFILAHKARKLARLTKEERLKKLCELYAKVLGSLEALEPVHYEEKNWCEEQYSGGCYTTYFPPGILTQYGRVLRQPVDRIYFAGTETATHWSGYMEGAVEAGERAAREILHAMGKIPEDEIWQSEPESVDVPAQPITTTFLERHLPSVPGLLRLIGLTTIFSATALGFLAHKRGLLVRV
Nature of the data set: Inhibition of MAOB at 100 nM after 60 mins using benylamine as substrate relative to control. More on the design: scale not given: the % may be the effect or the level left. Particulars: 1 h.

For data set [7], the target named is T2, Amine oxidase [flavin-containing] A (Homo sapiens, UniProt P21397).
T2 sequence (P21397 whole entry): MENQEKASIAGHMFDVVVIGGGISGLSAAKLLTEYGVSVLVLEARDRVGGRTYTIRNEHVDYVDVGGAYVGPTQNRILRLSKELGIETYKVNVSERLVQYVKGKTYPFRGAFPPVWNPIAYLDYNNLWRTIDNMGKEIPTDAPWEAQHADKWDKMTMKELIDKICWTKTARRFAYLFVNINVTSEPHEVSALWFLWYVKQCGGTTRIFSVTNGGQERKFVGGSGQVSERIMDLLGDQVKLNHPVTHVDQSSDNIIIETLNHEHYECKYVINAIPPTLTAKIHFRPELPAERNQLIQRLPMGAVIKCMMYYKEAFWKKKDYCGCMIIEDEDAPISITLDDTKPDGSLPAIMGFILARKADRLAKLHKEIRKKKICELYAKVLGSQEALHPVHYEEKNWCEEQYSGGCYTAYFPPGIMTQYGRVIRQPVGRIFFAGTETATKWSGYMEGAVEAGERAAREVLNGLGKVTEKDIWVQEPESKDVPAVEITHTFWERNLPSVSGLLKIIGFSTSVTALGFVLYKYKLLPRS
Put plainly: Inhibition of MAOA at 100 nM after 60 mins using tyramine as substrate relative to control. On the set-up: scale not given: the % may be the effect or the level left. Particulars: 1 h. In a few lines: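 MAO-A enzyme (10 µg/mL) incubated with 0.5 mM tyramine and 100 nM compound for 60 min at 37 °C. H2O2 formed was detected with a peroxidase-coupled fluorogenic kit (ex 530/em 590 nm). Activity expressed as % of vehicle control. Means ± S.E., n = 8.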

The target of data set [8] is T1, Amine oxidase [flavin-containing] B. Put plainly: Inhibition of MAOB at 100 nM after 60 mins using tyramine as substrate relative to control. Particulars: 1 h. More on the design: scale not given: the % may be the effect or the level left.

Molecules are shown by their SMILES.

`c1ccc2c(c1)CCNC2C1CCCCC1` (stereo unspecified): the Activity entry in data set [1] is listed as “Toxic”; in data set [2], 120 um; in data set [3] it was “Non-toxic”; in data set [4] it was “Toxic”.

Consider `CCCCCC1NCCc2ccccc21` (stereo unspecified), for which the Activity entry in data set [4] and in data set [5] was “Toxic” in each case.

Consider `CCCCCCC1NCCc2ccccc21` (stereo unspecified), for which the Activity entry in data set [1] is recorded as “Toxic”; in data set [2] it was 150 um; in data set [3], “Non-toxic”; in data set [4] it was “Toxic”; in data set [5] it was “Toxic”.

As to `CCCCC1NCCc2ccccc21` (stereo unspecified), the Activity result in data set [4] and in data set [5] was “Toxic” in each case.

Turning to `c1ccc2c(c1)CCNC2C1CCCC1` (stereo unspecified), the Activity entry is “Non-toxic” in data set [3] and “Toxic” in data set [4].

Turning to `C#CCN1CCc2ccccc2C1C` (stereo unspecified), the values for the Activity at 0.1 µM in data set [6], in data set [7] and in data set [8] were 99.4%, 97.5% and 101%, respectively.

For the compound `C#CCN1CCc2ccccc2C1C1CC1` (stereo unspecified), the results for the Activity at 0.1 µM in data set [6], in data set [7] and in data set [8] were 97.5%, 96.2% and 98.4%, respectively.

As to `c1ccc2c(c1)CCNC2C1CC1` (stereo unspecified), the Activity entry was “Non-toxic” in data set [3] and “Toxic” in data set [4].

Take `C[n+]1ccc(-c2ccccc2)cc1.[Cl-]`: the Activity in data set [2] was 60 um.

For `CCC1NCCc2ccccc21` (stereo unspecified), the Activity entry in data set [4] and in data set [5] was “Toxic” throughout.

Regarding `CCCC1NCCc2ccccc21` (stereo unspecified), the Activity entry in data set [4] and in data set [5] was “Toxic” throughout.

For the compound `c1ccc2c(c1)CCNC2C1CCC1` (stereo unspecified), the figures for the Activity entry in data set [3] and in data set [4] were “Non-toxic” and “Toxic”, respectively.

For the compound `C#CCN(C)[C@H](C)Cc1ccccc1` [SELEGILINE], in data set [7], the Activity at 0.1 µM was 94.2%.
